The target in assay [1] is Epidermal growth factor receptor (Homo sapiens, UniProt P00533). Kind of assay: Inhibition of human EGFR. In outline:
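Kinase activity measured with the C-terminal human EGFR tyrosine kinase domain; IC50 taken as the inhibitor concentration giving 50% inhibition.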

The target of assay [2] is Cyclin-dependent kinase 2/cyclin A (Homo sapiens, UniProt P24941). Kind of assay: Inhibition of CDK2/cyclin A expressed in baculovirus infected insect Sf21 cells using [gamma-P32]ATP and histone H1 as substrate after 10 mins by radiometric assay.
A further assay deals with HCT116 (Homo sapiens). Put plainly: Growth inhibition of human HCT116 cells after 2 days by SRB assay. Conditions: HCT116, 48 h. In general terms: The SRB assay estimates cell density from bound dye.
Assay [3] can be described thus: Inhibition of CDK4/cyclin D expressed in baculovirus infected insect Sf21 cells using [gamma-P32]ATP and histone H1 as substrate after 10 mins by radiometric assay. In outline:
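20 µL reactions in 50 mM Tris-HCl with 10 µM ATP, 0.2 µCi [γ-32P]ATP, 10 mM MgCl2, 5 mM DTT, 4 µg histone H1 substrate; 10 min with inhibitor, stopped with 30% phosphoric acid. Spotted on P81 paper, washed five times in 10 mM Tris-HCl pH 8.0/0.1 M NaCl, radioactivity imaged; IC50 = concentration giving 50% inhibition.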

Another assay deals with SNU-638. Put plainly: Growth inhibition of human SNU638 cells after 2 days by SRB assay. In kind it is functional. Conditions: SNU-638, 48 h. The gist of the method: (§1)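 Cells kept in RPMI 1640 with 10% FBS at 37 °C, 5% CO2; 1000 cells/well plated, compounds added next day at various concentrations for two days. Fixed with 4% formalin, stained with 0.1% sulforhodamine B, dye eluted in 0.1 M Tris/HCl pH 8.0, absorbance at 520 nm. Triplicate, averaged; 0% = treatment-time absorbance, 100% = untreated two-day growth; GI50 = 50% growth inhibition.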

The test system of a further assay is A-431. Kind of assay: Growth inhibition of human A431 cells after 2 days by SRB assay. The assay is classed as functional. Conditions: A-431, 48 h. The gist of the method:
as §1

Bounds are passed on as bounds.

For 15 molecules, IC50 and GI50 results are on record in ChEMBL document CHEMBL1909587, “Design, synthesis and biological study of novel pyrido[2,3-d]pyrimidine as anti-proliferative CDK2 inhibitors” (Eur J Med Chem, 2011).

Chain of Epidermal growth factor receptor (P00533 whole entry, the tested form may be a part): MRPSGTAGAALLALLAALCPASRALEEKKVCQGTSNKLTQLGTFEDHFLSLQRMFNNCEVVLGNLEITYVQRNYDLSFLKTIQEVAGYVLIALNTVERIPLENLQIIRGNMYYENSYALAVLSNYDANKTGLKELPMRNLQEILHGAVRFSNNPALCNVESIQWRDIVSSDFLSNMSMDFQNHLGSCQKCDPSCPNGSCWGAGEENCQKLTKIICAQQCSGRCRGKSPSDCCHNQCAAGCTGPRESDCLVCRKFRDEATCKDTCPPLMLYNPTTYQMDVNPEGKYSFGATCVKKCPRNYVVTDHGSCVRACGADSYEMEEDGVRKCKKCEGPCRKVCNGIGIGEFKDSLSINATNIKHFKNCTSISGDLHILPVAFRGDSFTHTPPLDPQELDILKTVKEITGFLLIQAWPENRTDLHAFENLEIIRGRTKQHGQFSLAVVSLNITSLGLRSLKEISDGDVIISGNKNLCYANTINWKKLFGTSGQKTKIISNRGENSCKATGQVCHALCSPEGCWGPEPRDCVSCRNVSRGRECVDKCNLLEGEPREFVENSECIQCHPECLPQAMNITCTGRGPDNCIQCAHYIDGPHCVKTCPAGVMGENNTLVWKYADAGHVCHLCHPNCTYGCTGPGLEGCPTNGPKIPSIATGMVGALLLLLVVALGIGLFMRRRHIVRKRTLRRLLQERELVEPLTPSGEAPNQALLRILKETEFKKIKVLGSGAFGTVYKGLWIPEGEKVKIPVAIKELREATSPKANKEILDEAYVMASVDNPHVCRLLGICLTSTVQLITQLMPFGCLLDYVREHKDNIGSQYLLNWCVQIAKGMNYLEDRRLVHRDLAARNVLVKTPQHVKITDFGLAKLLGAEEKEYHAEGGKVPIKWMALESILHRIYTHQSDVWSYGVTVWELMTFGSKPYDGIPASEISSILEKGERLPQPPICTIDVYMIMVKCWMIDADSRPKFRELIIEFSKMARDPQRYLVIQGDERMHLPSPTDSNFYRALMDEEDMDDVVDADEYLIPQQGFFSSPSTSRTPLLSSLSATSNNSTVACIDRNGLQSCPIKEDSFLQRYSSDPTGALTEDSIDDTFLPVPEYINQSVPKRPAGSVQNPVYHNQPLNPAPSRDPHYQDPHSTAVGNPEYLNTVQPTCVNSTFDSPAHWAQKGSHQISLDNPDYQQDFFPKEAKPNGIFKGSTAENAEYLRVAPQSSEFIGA

In general, IC50 refers to the concentration that gives 50% inhibition. As usually defined, the GI50 is the concentration giving 50% growth inhibition. A low value points to more potent growth inhibition. With `N#Cc1cc2c(N)ncnc2nc1NCCO`, the IC50 in assay [1] is 93.3 µM; in assay [2], 29.5 µM; in assay [3] it was above 200 µM. Also, the GI50 amounted to 4.5 µM with HCT116 (Homo sapiens), 20.8 µM in the assay with SNU-638 and 26.6 µM in the assay on A-431.

Consider `Cc1c(C#N)c(NCCO)nc2ncnc(N)c12`, for which the concentration for half-maximal inhibition (IC50) in assay [1] is above 100 µM; in assay [2], 29.5 µM; in assay [3], 36 µM. Moreover, the figures for the concentration for 50% growth inhibition (GI50) in the assay with HCT116 (Homo sapiens), in the assay on SNU-638 and in the assay on A-431 were 4.1 µM, 2.58 µM and 5.06 µM, respectively.

Take `N#Cc1cc2c(N)ncnc2nc1Nc1ccc(S(N)(=O)=O)cc1`: the IC50 in assay [1] is above 100 µM; in assay [2] it was 0.3 µM; in assay [3], 13 µM. Besides, the GI50 in the assay with HCT116 (Homo sapiens) was 19.3 µM; in the assay with SNU-638, 7.57 µM; in the assay on A-431, 7.8 µM.

Take `Cc1c(C#N)c(Nc2ccc(S(N)(=O)=O)cc2)nc2ncnc(N)c12`: the IC50 in assay [1] was above 100 µM; in assay [2], 10 µM; in assay [3] it was 16 µM. The GI50 in the assay with HCT116 (Homo sapiens) stood at 16.6 µM; in the assay with SNU-638 it was 6.2 µM; in the assay on A-431 it was 2.94 µM.

As for `Nc1scc2c1c(NCCO)nc1ncnc(N)c12`, the IC50 in assay [1] was above 100 µM; in assay [2] it was 0.5 µM; in assay [3] it was 29 µM. Besides, the values for the concentration for 50% growth inhibition (GI50) with HCT116 (Homo sapiens), in the assay on SNU-638 and in the assay with A-431 were 6.46 µM, 18.3 µM and 54.3 µM, respectively.

With `Nc1scc2c1c(Nc1ccc(S(N)(=O)=O)cc1)nc1ncnc(N)c12`, the IC50 was 29.5 µM in assay [1], 36.3 µM in assay [2] and above 120 µM in assay [3]. For the same molecule, the GI50 with HCT116 (Homo sapiens) was found to be 8.89 µM; in the assay with SNU-638 it was 2.56 µM; in the assay with A-431, 3.94 µM.

Consider `N#Cc1cc2c(N)nc(NCCO)nc2nc1NCCO`, for which the IC50 was above 100 µM in assay [1], 6.3 µM in assay [2] and 28 µM in assay [3]. The figures for the 50% growth inhibitory concentration (GI50) with HCT116 (Homo sapiens), in the assay with SNU-638 and in the assay with A-431 were 10.9 µM, 7.95 µM and 6.25 µM, respectively.

For the molecule `Cc1c(C#N)c(NCCO)nc2nc(NCCO)nc(N)c12`, the IC50 in assay [1] was 47.9 µM; in assay [2], 3.8 µM; in assay [3], 10 µM. Also, the GI50 with HCT116 (Homo sapiens) amounted to 20.1 µM; in the assay with SNU-638 it was 18.2 µM; in the assay on A-431, 31.9 µM.

Take `N#Cc1cc2c(N)nc(NCCO)nc2nc1Nc1ccc(S(N)(=O)=O)cc1`: the IC50 was above 100 µM in assay [1], 0.9 µM in assay [2] and 120 µM in assay [3]. Also, the GI50 in the assay with HCT116 (Homo sapiens) was determined as 48.2 µM; in the assay on SNU-638, 35.8 µM; in the assay with A-431, 36.3 µM.

Consider `Cc1c(C#N)c(Nc2ccc(S(N)(=O)=O)cc2)nc2nc(NCCO)nc(N)c12`, for which the IC50 was above 100 µM in assay [1], 3.1 µM in assay [2] and 95 µM in assay [3]. The 50% growth inhibitory concentration (GI50) was 38.2 µM in the assay on HCT116 (Homo sapiens), 17.1 µM in the assay with SNU-638 and above 100 µM in the assay on A-431.

As to `Nc1scc2c1c(NCCO)nc1nc(NCCO)nc(N)c12`, the IC50 in assay [1] was 66.1 µM; in assay [2], 0.09 µM; in assay [3] it was above 48 µM. Moreover, the GI50 with HCT116 (Homo sapiens) is 11.4 µM; in the assay with SNU-638, 2.57 µM; in the assay on A-431, 4.6 µM.

As for `Nc1scc2c1c(Nc1ccc(S(N)(=O)=O)cc1)nc1nc(NCCO)nc(N)c12`, the IC50 was above 100 µM in assay [1], 8.1 µM in assay [2] and 44 µM in assay [3]. Also, the GI50 in the assay on HCT116 (Homo sapiens) was 47.7 µM; in the assay on SNU-638 it was 26.1 µM; in the assay with A-431, 21.9 µM.

With `COc1cccc2c1C(=O)c1c(O)c3c(c(O)c1C2=O)C[C@@](O)(C(=O)CO)C[C@@H]3O[C@H]1C[C@H](N)[C@H](O)[C@H](C)O1` [DOXORUBICIN], the GI50 in the assay with HCT116 (Homo sapiens) is 0.13 µM; in the assay with A-431 it was 0.18 µM.

As for `Cn1cnc2c(NCc3ccccc3)nc(NCCO)nc21` [OLOMOUCINE], the GI50 was determined as 12.1 µM in the assay with HCT116 (Homo sapiens), 16.6 µM in the assay on SNU-638 and 16.6 µM with A-431. In assay [3], this molecule came in with an IC50 of 45 µM.

`CC[C@H](CO)Nc1nc(NCc2ccccc2)c2ncn(C(C)C)c2n1` [SELICICLIB] registered an IC50 in assay [3] of 15 µM.
